Laboratory results as given in ChEMBL document CHEMBL1833955, “Optimization of (arylpiperazinylbutyl)oxindoles exhibiting selective 5-HT₇ receptor antagonist activity” (J Med Chem, 2011).

Tests used:
[1] = target: T1, 5-hydroxytryptamine receptor 1A (Rattus norvegicus, UniProt P19327); assay: Displacement of [3H]8-OH-DPAT from 5-HT1A receptor in rat frontal cortex membrane after 45 mins by scintillation counting; format: cell membranes
T1 sequence (P19327 whole entry): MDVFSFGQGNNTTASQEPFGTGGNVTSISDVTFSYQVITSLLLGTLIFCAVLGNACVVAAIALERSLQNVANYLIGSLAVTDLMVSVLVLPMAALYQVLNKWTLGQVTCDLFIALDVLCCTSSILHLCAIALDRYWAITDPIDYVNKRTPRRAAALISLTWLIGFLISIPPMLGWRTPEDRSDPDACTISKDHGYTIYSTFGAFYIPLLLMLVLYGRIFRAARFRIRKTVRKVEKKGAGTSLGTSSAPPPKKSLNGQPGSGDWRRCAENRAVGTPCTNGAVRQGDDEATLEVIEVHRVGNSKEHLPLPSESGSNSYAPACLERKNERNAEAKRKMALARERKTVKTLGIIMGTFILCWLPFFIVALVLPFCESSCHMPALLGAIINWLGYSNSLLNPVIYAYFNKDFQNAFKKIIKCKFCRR
Procedure, shortened: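 Membranes from adult rat frontal cortex, prepared in 50 mM Tris-HCl pH 7.7 with washes and a 37 °C preincubation. Incubation buffer: 6.66 mM CaCl2, 16.66 μM pargyline, 0.166% ascorbic acid. Ligand 1.5 nM [3H]8-OH-DPAT; 10 μM 5-HT defines nonspecific binding. 45 min at 25 °C, GF/B filtration, scintillation counting. Triplicates; Ki from two nine-point curves, single-site fit.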

[2] = target: T2, Adrenergic receptor alpha-1 (Rattus norvegicus, UniProt P15823+P23944+P43140); assay: Displacement of [3H]prazosin from alpha1-adrenergic receptor in rat frontal cortex membrane after 45 mins by scintillation spectrometry; format: cell membranes
T2 sequence (P15823 whole entry): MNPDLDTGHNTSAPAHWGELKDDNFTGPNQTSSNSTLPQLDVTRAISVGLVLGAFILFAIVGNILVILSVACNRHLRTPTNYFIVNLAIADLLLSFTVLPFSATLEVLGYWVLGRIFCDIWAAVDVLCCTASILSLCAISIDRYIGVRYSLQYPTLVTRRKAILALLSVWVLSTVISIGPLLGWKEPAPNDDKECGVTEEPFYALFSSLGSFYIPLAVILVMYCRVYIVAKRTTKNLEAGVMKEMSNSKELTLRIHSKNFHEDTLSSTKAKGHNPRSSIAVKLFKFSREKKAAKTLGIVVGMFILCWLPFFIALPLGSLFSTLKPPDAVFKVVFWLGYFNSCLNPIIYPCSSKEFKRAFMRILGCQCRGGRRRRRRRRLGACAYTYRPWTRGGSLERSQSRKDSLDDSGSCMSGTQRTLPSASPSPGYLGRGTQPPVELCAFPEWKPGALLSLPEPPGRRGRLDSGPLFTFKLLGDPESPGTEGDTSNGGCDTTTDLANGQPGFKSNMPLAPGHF
T2 sequence (P23944 whole entry): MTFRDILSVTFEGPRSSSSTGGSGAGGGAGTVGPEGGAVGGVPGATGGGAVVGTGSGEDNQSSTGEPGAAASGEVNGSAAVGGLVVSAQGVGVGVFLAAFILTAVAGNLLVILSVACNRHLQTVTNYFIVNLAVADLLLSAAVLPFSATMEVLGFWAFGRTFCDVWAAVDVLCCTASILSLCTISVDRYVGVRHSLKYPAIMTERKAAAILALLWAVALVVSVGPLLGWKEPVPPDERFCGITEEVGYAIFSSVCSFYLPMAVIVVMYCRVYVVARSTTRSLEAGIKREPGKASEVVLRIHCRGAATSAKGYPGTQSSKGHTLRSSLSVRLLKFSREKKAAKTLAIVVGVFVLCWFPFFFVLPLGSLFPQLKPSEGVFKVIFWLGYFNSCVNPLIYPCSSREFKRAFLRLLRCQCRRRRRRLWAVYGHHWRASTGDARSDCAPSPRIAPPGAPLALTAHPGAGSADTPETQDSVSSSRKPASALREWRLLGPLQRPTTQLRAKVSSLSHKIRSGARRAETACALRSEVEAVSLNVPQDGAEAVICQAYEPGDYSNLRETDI
T2 sequence (P43140 whole entry): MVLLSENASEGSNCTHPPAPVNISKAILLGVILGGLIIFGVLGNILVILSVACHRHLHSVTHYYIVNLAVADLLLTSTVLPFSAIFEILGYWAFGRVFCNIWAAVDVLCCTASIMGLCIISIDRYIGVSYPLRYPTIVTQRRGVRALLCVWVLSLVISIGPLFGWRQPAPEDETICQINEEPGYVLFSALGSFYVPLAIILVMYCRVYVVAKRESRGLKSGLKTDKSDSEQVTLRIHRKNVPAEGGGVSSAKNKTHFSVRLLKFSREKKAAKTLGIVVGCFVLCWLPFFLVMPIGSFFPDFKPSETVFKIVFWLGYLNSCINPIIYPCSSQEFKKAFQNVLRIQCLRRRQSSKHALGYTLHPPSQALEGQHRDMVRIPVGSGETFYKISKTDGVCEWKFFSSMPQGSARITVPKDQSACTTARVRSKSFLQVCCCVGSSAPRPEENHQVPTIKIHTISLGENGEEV
Procedure, shortened: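 Rat frontal cortex tissue frozen on dry ice, homogenised in 50 mM Tris-HCl pH 7.7 and washed by centrifugation. [3H]prazosin at 0.6 nM; 10 μM prazosin defines nonspecific binding. 45 min at 25 °C, GF/B filtration, scintillation counting. Triplicates; Ki from two nine-concentration curves fitted to a single-site model.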

[3] = target: 5-hydroxytryptamine receptor 7 (Homo sapiens, UniProt P34969); assay: Displacement of [3H]CT from human 5-HT7 receptor expressed in CHO cells by scintillation spectrometry; format: cell-based
Procedure, shortened: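 Cloned human 5-HT7 receptor from CHO cells, run under the supplier's recommended conditions with [3H]CT. Nonspecific binding with 25 μM clozapine. Ended by GF/C filtration, then scintillation counting. Ki taken from two nine-concentration displacement curves run in triplicate, single-site fit.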

[4] = target: T3, 5-hydroxytryptamine receptor 1A (Rattus norvegicus) (UniProt P19327); assay: Displacement of [3H]8-OH-DPAT from 5-HT1A receptor in rat frontal cortex membrane at 10^-7 M after 45 mins by scintillation counting; format: cell membranes
T3 sequence (whole entry): T1 sequence (P19327 whole entry)

[5] = Metabolic stability in human liver microsomes after 60 mins by HPLC-MS/MS analysis; format: ADME, Microsome; details: read-out: Stability
Procedure, shortened: (§1)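 Test compound at 100 nM final incubated with rat or human liver microsomes (0.33 mg/mL) at 37 °C for 0, 5, 15, 30 and 60 min. Buffer Tris-HCl pH 7.4 with Mg2+ and BSA. Reaction started with NADPH and stopped with ice-cold MeOH. Parent compound measured by HPLC-MS/MS, positive-ion MRM.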

[6] = Selectivity ratio of Ki for 5-HT1A receptor in rat frontal cortex membrane to Ki for human 5-HT7 receptor; format: cell membranes
[7] = Selectivity ratio of Ki for alpha1-adrenergic receptor in rat frontal cortex membrane to Ki for human 5-HT7 receptor; format: cell membranes
[8] = Metabolic stability in rat liver microsomes after 60 mins by HPLC-MS/MS analysis; format: ADME, Microsome; details: read-out: Stability; procedure, shortened: as §1

5-hydroxytryptamine receptor 7, sequence (P34969 whole entry): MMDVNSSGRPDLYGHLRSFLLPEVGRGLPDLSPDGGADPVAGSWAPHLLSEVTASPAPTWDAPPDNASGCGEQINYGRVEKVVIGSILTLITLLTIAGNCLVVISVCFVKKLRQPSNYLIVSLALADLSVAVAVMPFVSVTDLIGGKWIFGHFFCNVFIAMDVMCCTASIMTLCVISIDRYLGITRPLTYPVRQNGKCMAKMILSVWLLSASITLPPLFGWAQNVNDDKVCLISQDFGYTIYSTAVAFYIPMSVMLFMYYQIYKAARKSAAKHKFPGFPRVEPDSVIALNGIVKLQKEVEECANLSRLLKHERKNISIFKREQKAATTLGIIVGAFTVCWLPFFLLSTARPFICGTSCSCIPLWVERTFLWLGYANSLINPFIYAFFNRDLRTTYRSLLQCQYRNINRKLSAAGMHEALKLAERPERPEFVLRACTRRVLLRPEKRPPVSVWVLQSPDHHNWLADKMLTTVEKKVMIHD

**Q.** For `O=C1Nc2ccccc2C1CCCCN1CCN(c2ccccn2)CC1` (stereo unspecified), which Ki [1] is on record?
**A.** 56 nM

**Q.** What about the Ki [2] of the same molecule?
**A.** 130 nM

**Q.** What about the Ki [3] of the same molecule?
**A.** 10.9 nM

**Q.** Which Ki [2] does the source give for `O=C1Nc2c(Cl)cc(Cl)cc2C1CCCCN1CCN(c2ccc(Cl)cc2)CC1` (stereo unspecified) here?
**A.** 757 nM

**Q.** What about the Ki [3] of the same molecule?
**A.** 107 nM

**Q.** Which results are given for `CCC1(CCCCN2CCN(c3ccccc3OC)CC2)C(=O)Nc2ccccc21` (stereo unspecified)?
**A.** Ki [1]: 9.8 nM; Ki [2]: 27 nM

**Q.** Which Ki [3] does the source give for `O=C1Nc2cc(F)ccc2C1CCCCN1CC=C(c2cccc(Cl)c2)CC1` (stereo unspecified) here?
**A.** 13 nM

**Q.** What about the inhibition [4] of the same molecule?
**A.** 72%

**Q.** Which Ki [2] does the source give for `O=C1Nc2ccc(F)cc2C1CCCCN1CCN(c2ccccc2)CC1` (stereo unspecified) here?
**A.** 20 nM

**Q.** What about the Ki [3] of the same molecule?
**A.** 47 nM

**Q.** Which remaining at 1 h [5] does the source give for `CCC1(CCCCN2CCN(c3ccc(Cl)cc3)CC2)C(=O)Nc2cc(F)c(Cl)cc21` (stereo unspecified) here?
**A.** 10%

**Q.** What about the Ratio Ki [6] of the same molecule?
**A.** > 100

**Q.** What about the Ratio Ki [7] of the same molecule?
**A.** 19

**Q.** What about the Ki [2] of the same molecule?
**A.** 191 nM

**Q.** What about the Ki [3] of the same molecule?
**A.** 10 nM

**Q.** And the inhibition [4]?
**A.** 0%

**Q.** And the remaining at 1 h [8]?
**A.** 18%

**Q.** Which Ki [1] does the source give for `CCC1(CCCCN2CCN(c3cccc(Cl)c3)CC2)C(=O)Nc2ccc(F)cc21` (stereo unspecified) here?
**A.** 111 nM

**Q.** And the Ki [2]?
**A.** 46 nM

**Q.** For `CCC1(CCCCN2CC=C(c3cccc(Cl)c3)CC2)C(=O)Nc2ccc(F)cc21` (stereo unspecified), which Ki [1] is on record?
**A.** 123 nM

**Q.** And the Ki [2]?
**A.** 140 nM

**Q.** What about the Ki [3] of the same molecule?
**A.** 52 nM

**Q.** For `CCC1(CCCCN2CCN(c3cccc(F)c3)CC2)C(=O)Nc2ccccc21` (stereo unspecified), which Ki [1] is on record?
**A.** 73 nM

**Q.** What about the Ki [3] of the same molecule?
**A.** 11 nM

**Q.** For `O=C1Nc2ccccc2C1CCCCN1CCN(c2ccccc2)CC1` (stereo unspecified), which Ki [1] is on record?
**A.** 243 nM

**Q.** What about the Ki [2] of the same molecule?
**A.** 22 nM

**Q.** What about the Ki [3] of the same molecule?
**A.** 16 nM

**Q.** Which results are given for `O=C1Nc2cc(F)ccc2C1CCCCN1CCN(c2ccccn2)CC1` (stereo unspecified)?
**A.** Ki [1]: 99 nM; Ki [2]: 33 nM; Ki [3]: 16.8 nM

**Q.** With `O=C1Nc2cc(F)ccc2C1CCCCN1CCN(c2cccc(Cl)c2)CC1` (stereo unspecified) as the molecule, how does the Ki [1] read?
**A.** 118 nM

**Q.** And the Ki [2]?
**A.** 12.5 nM

**Q.** What about the Ki [3] of the same molecule?
**A.** 6.7 nM

**Q.** With `CCC1(CCCCN2CC=C(c3ccc(F)cc3)CC2)C(=O)Nc2ccccc21` (stereo unspecified) as the molecule, how does the Ki [2] read?
**A.** 46 nM

**Q.** And the inhibition [4]?
**A.** 62%
